Values joined by “and” are separate entries in the source; they are usually repeats but may differ in a detail not shown here. Identical values can stand only once.
system: U2OS; experiment: Multiplex assay against U2OS; format: toxicity, cell-based; details: human, 12 h, 1 µM, compound concentration 1 uM
In short: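 On a CQ1 microscope at 37°C and 5% CO2, live cells were imaged after compound addition. They had been stained at seeding with Hoechst33342, BioTracker Green Microtubule Cytoskeleton Dye, MitoTracker Red and Annexin V Alexa Fluor 680. CellPathfinder machine-learning gating assigned cells to Hoechst high-intensity objects or normal cells, normal cells to healthy, pyknosed or fragmented nuclei, and pyknosed cells to mitotic or apoptotic. Tubulin, mitochondrial-mass and membrane-permeability phenotypes are per cents of healthy-nucleus cells.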

| Structure (SMILES) | Population Apoptotic (%) | Population Fragmented Nuclei (%) | Population Healthy Nuclei (%) | Population Hoechst High Intensity Objects (%) | Population Membrane Permeable-Phenotype (%) | Population Mitochondria Different-Phenotype (%) | Population Normal (%) | Population Pyknosed Nuclei (%) | Population Tubulin-Different-Phenotype (%) | Total Cell Count |
| --- | --- | --- | --- | --- | --- | --- | --- | --- | --- | --- |
| O=C(O)c1cc2ccccc2c(Cc2c(O)c(C(=O)O)cc3ccccc23)c1O [PAMOIC ACID] | 85% and 50% | 23% and 15% | 68% and 73% | 1% and 0% | 2% and 12% | 0% and 6% | 98% and 100% | 8% and 11% | 0% and 13% | 246 and 109 |
| COc1cc2ncnc(Nc3ccc(Oc4ccccc4)cc3C)c2cc1OC.Cl | 43.18% and 56.25% | 1.46% and 3.77% | 89.4% and 86.16% | 0% | 0.23% and 2.92% | 0.47% and 9.49% | 100% | 9.15% and 10.06% | 0.47% and 0.73% |  |

same assay, conditions: human, 12 h, 1 µM, compound concentration 1 uM

| Structure (SMILES) | Population Mitotic Cells (%) |
| --- | --- |
| COc1cc2ncnc(Nc3ccc(Oc4ccccc4)cc3C)c2cc1OC.Cl | 56.82% and 43.75% |

same assay, conditions: human, 12 h, 10 µM, compound concentration 10 uM

| Structure (SMILES) | Population Apoptotic (%) | Population Fragmented Nuclei (%) | Population Healthy Nuclei (%) | Population Hoechst High Intensity Objects (%) | Population Membrane Permeable-Phenotype (%) | Population Mitochondria Different-Phenotype (%) | Population Mitotic Cells (%) | Population Normal (%) | Population Pyknosed Nuclei (%) | Population Tubulin-Different-Phenotype (%) |
| --- | --- | --- | --- | --- | --- | --- | --- | --- | --- | --- |
| O=C(O)c1cc2ccccc2c(Cc2c(O)c(C(=O)O)cc3ccccc23)c1O [PAMOIC ACID] | 75% and 87% | 19% | 75% | 2% and 0% | 6% and 5% | 1% and 3% | 25% and 12% | 97% and 100% | 4% and 5% | 4% and 2% |
| COc1cc2ncnc(Nc3ccc(Oc4ccccc4)cc3C)c2cc1OC.Cl | 37.93% and 21.21% | 2.47% and 2.03% | 81.64% and 75.68% | 0.27% and 0% | 11.74% and 10.71% |  | 62.07% and 78.79% | 99.73% and 100% | 15.89% and 22.3% | 14.09% and 5.36% |

same assay, conditions: human, 12 h, 10 µM, compound concentration 10 uM

| Structure (SMILES) | Total Cell Count |
| --- | --- |
| O=C(O)c1cc2ccccc2c(Cc2c(O)c(C(=O)O)cc3ccccc23)c1O [PAMOIC ACID] | 259 and 140 |
| COc1cc2ncnc(Nc3ccc(Oc4ccccc4)cc3C)c2cc1OC.Cl | 366 and 148 |

same assay, conditions: human, 24 h, 1 µM, compound concentration 1 uM

| Structure (SMILES) | Population Apoptotic (%) | Population Fragmented Nuclei (%) | Population Healthy Nuclei (%) | Population Hoechst High Intensity Objects (%) | Population Membrane Permeable-Phenotype (%) | Population Mitochondria Different-Phenotype (%) | Population Mitotic Cells (%) | Population Normal (%) | Population Pyknosed Nuclei (%) | Population Tubulin-Different-Phenotype (%) |
| --- | --- | --- | --- | --- | --- | --- | --- | --- | --- | --- |
| O=C(O)c1cc2ccccc2c(Cc2c(O)c(C(=O)O)cc3ccccc23)c1O [PAMOIC ACID] | 92% and 76% | 18% and 20% | 72% and 70% | 1% and 0% | 2% and 11% | 0% and 2% | 8% and 23% | 98% and 99% | 8% and 9% | 1% and 7% |
| COc1cc2ncnc(Nc3ccc(Oc4ccccc4)cc3C)c2cc1OC.Cl | 41.67% and 39.13% | 2.08% and 5.24% | 88.99% and 83.81% | 0% | 0.67% and 2.84% | 0.67% and 6.25% | 58.33% and 60.87% | 100% | 8.93% and 10.95% | 0.67% and 1.7% |

same assay, conditions: human, 24 h, 1 µM, compound concentration 1 uM

| Structure (SMILES) | Total Cell Count |
| --- | --- |
| O=C(O)c1cc2ccccc2c(Cc2c(O)c(C(=O)O)cc3ccccc23)c1O [PAMOIC ACID] | 288 and 139 |

same assay, conditions: human, 24 h, 10 µM, compound concentration 10 uM

| Structure (SMILES) | Population Apoptotic (%) | Population Fragmented Nuclei (%) | Population Healthy Nuclei (%) | Population Hoechst High Intensity Objects (%) | Population Membrane Permeable-Phenotype (%) | Population Mitochondria Different-Phenotype (%) | Population Mitotic Cells (%) | Population Normal (%) | Population Pyknosed Nuclei (%) | Population Tubulin-Different-Phenotype (%) |
| --- | --- | --- | --- | --- | --- | --- | --- | --- | --- | --- |
| O=C(O)c1cc2ccccc2c(Cc2c(O)c(C(=O)O)cc3ccccc23)c1O [PAMOIC ACID] | 82% and 90% | 17% and 13% | 76% and 79% | 3% and 1% | 5% and 7% | 2% and 3% | 17% and 9% | 96% and 98% | 5% and 6% | 3% and 7% |
| COc1cc2ncnc(Nc3ccc(Oc4ccccc4)cc3C)c2cc1OC.Cl | 64.1% and 26.19% | 3.39% and 3.61% | 79.01% and 71.08% | 0% | 8.57% and 6.78% |  | 35.9% and 73.81% | 100% | 17.61% and 25.3% | 10.29% and 10.17% |

same assay, conditions: human, 24 h, 10 µM, compound concentration 10 uM

| Structure (SMILES) | Total Cell Count |
| --- | --- |
| O=C(O)c1cc2ccccc2c(Cc2c(O)c(C(=O)O)cc3ccccc23)c1O [PAMOIC ACID] | 314 and 163 |
| COc1cc2ncnc(Nc3ccc(Oc4ccccc4)cc3C)c2cc1OC.Cl | 443 and 166 |

same assay, conditions: human, 48 h, 1 µM, compound concentration 1 uM

| Structure (SMILES) | Population Apoptotic (%) | Population Fragmented Nuclei (%) | Population Healthy Nuclei (%) | Population Hoechst High Intensity Objects (%) | Population Membrane Permeable-Phenotype (%) | Population Mitochondria Different-Phenotype (%) | Population Mitotic Cells (%) | Population Normal (%) | Population Pyknosed Nuclei (%) | Population Tubulin-Different-Phenotype (%) |
| --- | --- | --- | --- | --- | --- | --- | --- | --- | --- | --- |
| O=C(O)c1cc2ccccc2c(Cc2c(O)c(C(=O)O)cc3ccccc23)c1O [PAMOIC ACID] | 83% and 90% | 16% and 11% | 74% and 76% | 1% and 2% | 2% and 9% | 1% and 3% | 16% and 10% | 98% and 97% | 9% and 11% | 2% and 5% |
| COc1cc2ncnc(Nc3ccc(Oc4ccccc4)cc3C)c2cc1OC.Cl | 42.28% and 50% | 3.36% and 3.22% | 87.01% and 84.5% | 0% | 0.54% and 2.42% | 0% and 6.23% | 57.72% and 50% | 100% | 9.62% and 12.28% | 0.63% and 1.38% |

same assay, conditions: human, 48 h, 1 µM, compound concentration 1 uM

| Structure (SMILES) | Total Cell Count |
| --- | --- |
| O=C(O)c1cc2ccccc2c(Cc2c(O)c(C(=O)O)cc3ccccc23)c1O [PAMOIC ACID] | 469 and 177 |

same assay, conditions: human, 48 h, 10 µM, compound concentration 10 uM

| Structure (SMILES) | Population Apoptotic (%) | Population Fragmented Nuclei (%) | Population Healthy Nuclei (%) | Population Hoechst High Intensity Objects (%) | Population Membrane Permeable-Phenotype (%) | Population Mitochondria Different-Phenotype (%) | Population Mitotic Cells (%) | Population Normal (%) | Population Pyknosed Nuclei (%) | Population Tubulin-Different-Phenotype (%) |
| --- | --- | --- | --- | --- | --- | --- | --- | --- | --- | --- |
| O=C(O)c1cc2ccccc2c(Cc2c(O)c(C(=O)O)cc3ccccc23)c1O [PAMOIC ACID] | 96% and 89% | 15% and 20% | 77% and 66% | 3% and 0% | 5% and 6% | 1% and 2% | 3% and 10% | 96% and 99% | 6% and 13% | 4% and 2% |
| COc1cc2ncnc(Nc3ccc(Oc4ccccc4)cc3C)c2cc1OC.Cl | 65.09% and 50% | 6.98% and 4.76% | 79.05% and 76.19% | 0% | 4.33% and 8.52% |  | 34.91% and 50% | 100% | 13.97% and 19.05% | 10.17% and 11.93% |

same assay, conditions: human, 48 h, 10 µM, compound concentration 10 uM

| Structure (SMILES) | Total Cell Count |
| --- | --- |
| O=C(O)c1cc2ccccc2c(Cc2c(O)c(C(=O)O)cc3ccccc23)c1O [PAMOIC ACID] | 455 and 218 |
